# Published values of several laboratories.
# Each line is one published result; the experiments were not run side by side.
SMILES,organism,test,system,conditions,quantity,result
COc1ccc(C=NNC(=O)CSc2nc3c(C)cccc3c(=O)n2-c2ccccc2)cc1OS(C)(=O)=O,Pseudomonas aeruginosa,"microbial growth, well diffusion",,20 µg/mL,inhibition zone,2 mm
CNC(C)C1CCC(N)C(OC2C(N)CC(N)C(OC3OCC(C)(O)C(NC)C3O)C2O)O1 (stereo not shown),Pseudomonas aeruginosa,"microbial killing, broth dilution",ATCC27853,24 h,MBC,8000 µM
CCCS(=O)(=O)Oc1ccc(C=NNC(=O)CSc2nc3c(C)cccc3c(=O)n2-c2ccccc2)cc1OC,Pseudomonas aeruginosa,"microbial growth, well diffusion",,20 µg/mL,inhibition zone,2 mm
CN[C@H](CC(C)C)C(=O)N[C@H]1C(=O)N[C@@H](CC(N)=O)C(=O)N[C@H]2C(=O)N[C@H]3C(=O)N[C@H](C(=O)N[C@H](C(=O)O)c4cc(O)cc(O)c4-c4cc3ccc4O)[C@H](O)c3ccc(c(Cl)c3)Oc3cc2cc(c3O[C@@H]2O[C@H](CO)[C@@H](O)[C@H](O)[C@H]2O[C@H]2C[C@](C)(N)[C@H](O)[C@H](C)O2)Oc2ccc(cc2Cl)[C@H]1O,Kocuria,"microbial growth, broth dilution",,,MIC,0.67 µM
CO[C@H]1/C=C/O[C@@]2(C)Oc3c(C)c(O)c4c(c3C2=O)C2=NC3(CCN(CC(C)C)CC3)NC2=C(NC(=O)/C(C)=C\C=C\[C@H](C)[C@H](O)[C@@H](C)[C@@H](O)[C@@H](C)[C@H](OC(C)=O)[C@@H]1C)C4=O,Mycobacteroides abscessus,"microbial growth, agar dilution",ATCC19977,,MIC,11.2 µM
CC(=O)c1sc(N/N=C/c2c(-c3ccccc3)nc3ncccn23)nc1C,Pseudomonas aeruginosa,"microbial growth, well diffusion",ATCC27853,100 µg/mL,inhibition zone,14 mm
CC1(C)S[C@@H]2[C@H](NC(=O)[C@H](N)c3ccccc3)C(=O)N2[C@H]1C(=O)O,Kocuria,"microbial growth, broth dilution",,,MIC,1.34 µM
O=C(O)c1cn(C2CC2)c2cc(N3CCNCC3)c(F)cc2c1=O,Pseudomonas aeruginosa,"microbial growth, broth dilution",,,MIC90,1.56 µM
CCOC(=O)/C=C1/SC(N/N=C/c2c(-c3ccc(F)cc3)nc3ncccn23)=NC1=O,Pseudomonas aeruginosa,"microbial growth, well diffusion",ATCC27853,100 µg/mL,inhibition zone,11 mm
Cc1ccc2[nH]nc(-c3nnc(Nc4ccc(F)cc4Cl)s3)c2c1,Pseudomonas aeruginosa,microbial growth,ATCC27853,,MIC,96.1 µg/mL
